Apaf1 activ – activators of human Apaf-1 apoptosome, primary screen, biochemical, DEVD-Rh110 fluorescence, uHTS. Apoptotic protease-activating factor 1 (Homo sapiens), O14727. Apaf-1 apoptosome caspase-3 activation; stronger effect = lower value. activity change, negative = activation, % at 20 µM. hit rate 0.31% among 330,000. AID 489031, 2010;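 active means activity change at or below -40% at 20 µM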
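Material: reconstituted apoptosome of Apaf-1, cytochrome c, caspase-9, procaspase-3; times: 30 min preincubation, 50 min reaction, room temperature; measured by: fluorescence, 540 nm emission, 480 nm excitation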
Rh110 act interf – Rh110 fluorescence interference by putative Apaf-1 activators, confirmation, artefact control for Apaf-1 activator project, biochemical, 20 µM; shares compounds with Apaf1 activ; quenched caspase reaction, Ex480/Em540; fluorescence interference (activity change), % at 20 µM, hits read low; 980 tested, under 10 active; AID 504616, 2011;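 active means mean activity change at or below -40% when tested at 20 µM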
Apaf-1 act conf – Apaf-1 activators, single-dose retest, confirmation, biochemical, fluorescence, DEVD-Rh110, 20 µM; shares compounds with Apaf1 activ; reconstituted apoptosome caspase-3 activity; stronger effect = lower value; activity change, negative = activation, % at 20 µM; hit rate 5% among 980;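 active means mean activity change at or below -40%, meaning activation of 40% or more, at 20 µM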
A number is an active result. Only a sample is shown.

COc1ccc2c(c1)Cc1sc(NC(=O)c3ccco3)nc1-2 was read as Apaf1 activ inactive.
CCc1cccc(C)c1NC(=S)NCc1ccc2c(c1)cc(C)n2C was read as Apaf1 activ inactive.
O=C(CC1Nc2cccc3cccc(c23)NC1=O)Nc1ccccc1 (stereo unspecified) was read as Apaf1 activ inactive.
Screening Cc1ccc2nc(-c3ccc(NC(=S)NC4CC(C)(C)NC(C)(C)C4)cc3)sc2c1 returned Apaf1 activ inactive.
Screening CCOc1cc2c(C#N)c(N3CCCCC3)nc(N)c2c(N)n1 returned Apaf1 activ inactive.
`Cc1oc2c(c1C(=O)NCc1cccnc1)C(=O)c1ccccc1C2=O` gave Apaf1 activ inactive.
CS(=O)(=O)N(CC(=O)N1CCc2ccccc2C1)c1cccc(Br)c1 was read as Apaf1 activ -258, Rh110 act interf inactive and Apaf-1 act conf inactive.
Screening Cc1ccc(C(C[N+](=O)[O-])c2c(C)[nH]n(-c3ccccc3)c2=O)cc1 (stereo unspecified) returned Apaf1 activ inactive.
`CCN(CC)c1ccc(N=C2C(=O)Nc3ccccc32)cc1` gave Apaf1 activ inactive.
Screening C#CCOCCOCCOCCNc1nc(N2CCN(C(=O)CCCCCCCCCCNC(=O)[C@H](CCCN=C(N)N)n3cc(C[C@@H](C)CC)nn3)CC2)nc(N2CCN(C(=O)CCCCCCCCCCNC(=O)[C@@H]([C@H](C)CC)n3cc(CCCCCN)nn3)CC2)n1 returned Apaf1 activ inactive.
Screening COc1ccc(/C=N/NC(=O)c2ccc(CSc3nncn3C)cc2)cc1OC returned Apaf1 activ -192, Rh110 act interf inactive and Apaf-1 act conf inactive.
Screening CC1CCCCN1S(=O)(=O)c1ccc(C(=O)N(CCCN(C)C)c2nc3ccc(Br)cc3s2)cc1 (stereo unspecified) returned Apaf1 activ inactive.
CN1CCc2nc(SCC(=O)Nc3cccc(F)c3)c(C#N)c(-c3cccs3)c2C1 was read as Apaf1 activ inactive.
COc1ccc(Oc2nnc(-c3ccc(C)cc3)c3ccccc23)cc1 was read as Apaf1 activ -172, Rh110 act interf inactive and Apaf-1 act conf inactive.
For COc1cc(C#Cc2c(-c3cncn3C)n(C)c3ccc(-c4cnc(OC)nc4)cc23)cc(OC)c1 the results were Apaf1 activ inactive.
For COC(=O)Cn1cnc2c(cnn2-c2ccccc2)c1=O the results were Apaf1 activ -196.9, Rh110 act interf inactive and Apaf-1 act conf inactive.
Screening COC(=O)CCC(=O)OC1(C)C(=O)C2=CN(C3CCCC3)C(c3ccc(OC)cc3)=CC2=C(Br)C1=O (stereo unspecified) returned Apaf1 activ inactive.
O=C(O)c1ccc2nc(-c3ccco3)c(-c3ccco3)nc2c1 was read as Apaf1 activ inactive.
For Cc1sc2ncn(CC(=O)NCCCC(=O)N3CCN(c4ccccc4)CC3)c(=O)c2c1C the results were Apaf1 activ -313, Rh110 act interf inactive and Apaf-1 act conf inactive.
`C#CCOCCOCCOCCNc1nc(N2CCN(C(=O)[C@H](Cc3cc4ccccc4[nH]3)n3cc([C@@H](N)C(C)CC)nn3)CC2)nc(N2CCN(C(=O)[C@H](Cc3cc4ccccc4[nH]3)n3cc([C@@H](N)Cc4ccc(O)cc4)nn3)CC2)n1` (stereo partly specified) gave Apaf1 activ inactive.
`COc1ccc2cc(C(c3nnnn3C3CCCC3)N3CCc4ccccc4C3)c(=O)[nH]c2c1` (stereo unspecified) gave Apaf1 activ inactive.
Screening N#Cc1c(N)n(CCNC(=O)c2ccc(Cl)cc2)c2nc3ccccc3nc12 returned Apaf1 activ inactive.
`O=C1CC(=Nc2ccccc2)NN1c1ccccc1` gave Apaf1 activ inactive.
`Cc1ccc(NC(=O)N(CCC#N)Cc2ccccc2)cc1` gave Apaf1 activ -471.1, Rh110 act interf inactive and Apaf-1 act conf inactive.
For O=C1/C(=C/Nc2ccc3c(c2)OCO3)CCc2ccccc21 the results were Apaf1 activ inactive.
For CC(=O)N1CCN(C2=Nc3cccc4cccc2c34)CC1 the results were Apaf1 activ inactive.
O=C(CN1CCc2cc3c(cc2C1)OCCCO3)Nc1cccc([N+](=O)[O-])c1 was read as Apaf1 activ inactive.
For CCN(CC(=O)Nc1ccc(NC(C)=O)cc1)C(=O)c1ccccc1Sc1ccccc1C#N the results were Apaf1 activ inactive.
`O=C(N/N=C/c1ccc(-c2ccccc2[N+](=O)[O-])o1)c1cccnc1` gave Apaf1 activ inactive.
O/C=c1\ccc2cccc3nc(C(F)(F)F)nc1c23 was read as Apaf1 activ inactive.
For O=C(O)CC(C(=O)O)N1C(=O)/C(=C/C=C/c2ccco2)SC1=S (stereo unspecified) the results were Apaf1 activ inactive.
Cc1cccc(C(=O)N/N=C/c2ccncc2)c1 was read as Apaf1 activ -45, Rh110 act interf inactive and Apaf-1 act conf inactive.
CCCN(CC(=O)Nc1ccccc1OC)C(=O)c1cc(S(=O)(=O)NCc2ccccc2)ccc1C was read as Apaf1 activ inactive.
For C=CCn1c(N)c(C(=O)NCC2CCCO2)c2nc3ccccc3nc21 (stereo unspecified) the results were Apaf1 activ inactive.
For Nc1nn2c(-c3ccccc3)cc(=O)[nH]c2c1N=Nc1ccc(O)cc1 the results were Apaf1 activ inactive.
Clc1ccc(N=c2ssnc2Cl)nc1 was read as Apaf1 activ inactive.
CCOc1cc(/C=N/NC(=O)C(=O)NCCCOC(C)C)cc(Br)c1O was read as Apaf1 activ -173.2, Rh110 act interf inactive and Apaf-1 act conf inactive.
Screening Cc1cc(C)c(S(=O)(=O)Nc2ccc3c4c(cccc24)CC3)c(C)c1 returned Apaf1 activ inactive.
Screening CC1=NN(c2ccc(C(F)(F)F)cn2)C(=O)C1 returned Apaf1 activ inactive.
For CC(=O)Nc1ccc(N2CC(C)(C)C2=O)cc1 the results were Apaf1 activ -58, Rh110 act interf inactive and Apaf-1 act conf inactive.
For C#CCOCCOCCOCCNc1nc(N2CCN(C(=O)[C@H]([C@@H](C)CC)n3cc(CCCCN)nn3)CC2)nc(N2CCN(C(=O)[C@H]([C@@H](C)CC)n3cc(CCCN=C(N)N)nn3)CC2)n1 the results were Apaf1 activ inactive.
`O=C1CCCC/C1=C\Nc1ccc(Cl)cn1` gave Apaf1 activ -73, Rh110 act interf inactive and Apaf-1 act conf inactive.
CCCCCc1cc(=O)oc2c(C(CCN3CCCC3)c3cc(OC)c(OC)c(OC)c3)c(OC)cc(OC)c12 (stereo unspecified) was read as Apaf1 activ inactive.
